Screening results: PubChem, several laboratories
In the library only some 6.4% were active in any assay of this set; here they are far more common.
E coli WT exp = E. coli BW25113 growth inhibition, expanded screen; actives 0.15% (n = 98,000); OD600 absorbance; growth inhibition, % at 100 µM;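 active = growth inhibition above about 50% at one test dose, limit read from the data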;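 note: growth measured after 20 h incubation at 37 °C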
HUVEC inhibit = inhibitors of human endothelial cell proliferation; HUVEC proliferation, CellTiter-Glo luminescence, 72 h; hits give low values; viability, % at 10 µM (by protocol); actives 1.1% (n = 86,000);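 active = viability at or below 30%; inactive = viability above 30%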;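 note: 100% = median luminescence of DMSO-only cell control wells on each plate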
H69AR inhibit = blocks growth of human H69AR lung tumor cells; H69AR lung tumor viability, ATP luminescence, 72 h; hits give low values; viability, % at 10 µM; actives 6% (n = 85,000);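 active = viability at or below 40%; inactive = viability above 40%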;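 note: multidrug resistant small cell line overexpressing MRP-1 efflux transporter; 100% = mean luminescence of untreated control wells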
tolC growth inh = growth inhibitors of E. coli BW25113 tolC mutant. OD615. AID 573. actives 2.2% (n = 65,000). growth inhibition, % at 10 µM (by protocol);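 active = growth inhibition at or above a cutoff equal to the mean over every tested compound plus 3 SD, cut at about 60% in these data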;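 note: growth measured after 20 h incubation at 37 °C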
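System: E. coli ΔtolC::kan strain BW25113; Buffer or medium: LB broth supplemented with 50 µg/mL kanamycin; Compound: 10 µM final, single dose; Incubation: bacterial growth with compound for 20 h at 37 °C; Signal: A615 absorbance measurement; Evaluation: growth inhibition in percent.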
Fibroblast inh = blocks proliferation of human lung fibroblasts; AID 719; LL 47 human lung fibroblast viability, ATP luminescence; hits give low values; viability, % at 10 µM; actives 1.1% (n = 85,000);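 active = viability at or below 50% in the single dose screen; inactive = viability above 50%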;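 note: compound exposure lasted 72 h before the ATP readout; 100% = median luminescence of untreated cell-only wells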
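Benchmarks: Cell-only wells, no compound | Test system: LL 47 human lung fibroblasts, passage 12 or lower | Input: 1,150 cells/well | Measured by: CellTiter-Glo luminescence measuring cellular ATP | Medium: IMEM, 15% FBS supplement | Schedule: Overnight attachment after seeding, then 72 h compound exposure at 37 °C | Doses: Compound addition at 0.1% DMSO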
Jurkat viability = cytotoxicity toward Jurkat cells | inhibition, % at 4 µM | Jurkat E6.1 viability, ATP luminescence, 48 h | actives 1.2% (n = 56,000);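 active = inhibition above the mean inhibition of all tested compounds plus 3 SD, cut at about 28% in these data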
* hit, by the source's call; . = not tested or not shown.

SMILES	E coli WT exp	HUVEC inhibit	H69AR inhibit	tolC growth inh	Fibroblast inh	Jurkat viability
O=C(O)CC(c1ccc(Cl)cc1)N1C(=O)CCC1=O (configuration not stated)	5.0	94.2	94.0	-23.2	99.1	2.2
Cc1ccc(N(CC(=O)Nc2ccc3c(c2)OCCO3)S(=O)(=O)c2c(C)noc2C)cc1	-8.0	92.2	85.4	64.9*	80.1	-5.3
OC(CNCC1CCCO1)Cn1c2ccc(Cl)cc2c2cc(Cl)ccc21 (configuration not stated)	65.0*	2.2*	1.0*	.	2.4*	.
Cc1ccc2c(c1)c(-c1ccccc1)nc1nncn12	1.0	93.4	61.6	-0.3	99.6	2.3
Cc1cccc(NC(=O)c2cc(S(=O)(=O)NCc3ccco3)ccc2F)c1C	-5.0	80.5	53.5	-3.8	96.1	-4.6
CCc1ccc2[nH]c(=O)c(C3C(C#N)=C(N)Oc4c3ccc3cccnc43)cc2c1 (configuration not stated)	-3.0	56.9	0.8*	.	69.6	.
C=C(C)COc1ccc(-c2nc(N)ncc2Oc2ccccc2OCC)c(O)c1	-10.0	97.6	75.1	16.8	96.9	7.5
CN(C)S(=O)(=O)CC12CCC(CC1=O)C2(C)C (configuration not stated)	0.0	96.6	99.8	-8.6	97.2	2.2
Brc1ccc(-c2nc(-c3ccccc3)no2)o1	7.0	97.3	76.1	98.1*	95.2	2.3
CCC(C)c1ccc(OCCn2cc(/C=N/NC(=O)CSc3nnc(C)s3)c3ccccc32)cc1 (configuration not stated)	-23.0	85.1	84.0	.	97.2	.
N#Cc1ccc(NC(=O)Nc2ccc(Cl)cc2)cc1	48.0	34.6	7.1*	89.9*	38.6*	12.7
CCCCCOc1ccc(C2C(C(C)=O)=C(C)Nc3ncnn32)cc1OC (configuration not stated)	-14.0	.	.	-8.3	.	-0.1
O=C(O)CNS(=O)(=O)c1ccc(Br)s1	-7.0	100.5	89.2	-6.9	109.8	3.4
COC(=O)c1ccccc1NC(=O)Nc1ccc2c(c1)OCO2	2.0	85.5	106.5	.	96.8	.
CCN1CCN(C(=O)C2CCN(Cc3nc(-c4ccc(Cl)cc4)oc3C)CC2)CC1	.	81.8	106.3	-9.6	87.5	0.0
CN(C)S(=O)(=O)c1cccc(C(=O)NCc2cccs2)c1	3.0	104.6	112.3	.	102.9	.
CCC(C)NCC(=O)Nc1ccc(-c2nc3cc(NC(=O)CNC(C)CC)ccc3o2)cc1 (configuration not stated)	9.0	25.4*	60.2	39.4	2.9*	-1.8
COc1ccc(-c2nc(C#N)c(NCc3ccccc3Cl)o2)cc1OC	-7.0	58.7	5.7*	0.1	92.5	-1.6
CC1(C)Cc2c(C#N)c(OCC(=O)c3ccc(Cl)cc3)nc(-c3ccco3)c2CO1	-10.0	59.9	57.6	-14.6	41.5*	-3.6
CCCC(=O)Nc1ccccc1N1CCN(C(=O)C(C)C)CC1	3.0	92.4	90.9	-18.7	99.1	-7.5
CCOc1ccccc1N1CC(O)=C(c2nc3ccccc3s2)C1=N	-14.0	53.2	110.1	51.2	67.4	78.2*
CCn1cc(C2=NC(c3ccccc3)CO2)c2ccccc21 (configuration not stated)	.	71.0	31.9*	27.6	87.2	-4.6
Clc1ccc(CSCCc2ccncc2)cc1	32.0	90.6	103.0	.	109.2	.
CC(=O)OCc1nc2ccccc2s1	4.0	94.3	76.6	.	95.4	.
CCn1c(C(=O)NCCCc2ccccc2)cc2sccc21	.	.	.	80.6*	.	4.3
SMILES	E coli WT exp	HUVEC inhibit	H69AR inhibit	tolC growth inh	Fibroblast inh	Jurkat viability
COc1ccc(NC(=O)C2CC(=O)N(C)C(=Nc3ccc4c(c3)OCO4)S2)cc1 (configuration not stated)	0.0	72.3	30.0*	-2.6	88.0	4.3
COC(=O)c1ccc(S(=O)(=O)c2ccccc2)c(N)c1	4.0	90.0	96.2	.	94.5	.
CCCc1ccc(OCc2nc(-c3ccc(NC(=O)c4ccco4)cc3)no2)cc1	-14.0	50.8	9.2*	15.6	50.9	5.6
O=C(OCC(=O)N1CCN(C(=O)c2ccco2)CC1)c1cc(-c2cccc(Br)c2)nc2ccccc12	-8.0	67.2	68.9	.	106.9	.
COc1ccc(-c2ccc(-c3noc(-c4ccccc4OC)n3)c(OC)n2)cc1	-18.0	71.8	33.9*	7.4	99.8	-4.1
CC1(C)NC(=O)N(CC(=O)Nc2nc(-c3ccc(F)cc3)cs2)C1=O	-2.0	.	.	.	.	.
COc1ccc(OCc2nc(N)nc(Nc3ccccc3OC)n2)cc1	6.0	94.9	2.2*	.	76.9	.
Cc1ccc2oc(=O)n(CC(=O)O)c2c1	-5.0	102.9	96.7	-32.4	100.0	-0.5
CN1CCN(C(=O)c2ccccc2-c2ccccc2C(=O)O)CC1	6.0	102.7	103.0	-10.5	97.0	-0.4
Cc1ccc(CN(c2ccc(C(=O)NCc3ccccn3)cc2)S(C)(=O)=O)cc1	-1.0	88.9	99.6	.	95.4	.
O=C(Nc1ccccc1NC(=O)c1ccco1)c1ccco1	10.0	112.5	95.7	-14.7	102.4	-8.1
CCc1cc2cc(C(=O)N3CCN(Cc4ccccc4)CC3)sc2s1	-7.0	87.3	98.6	98.1*	93.0	-11.4
N#Cc1nc(Cc2ccccc2)oc1NCc1ccccc1Cl	30.0	110.4	89.4	92.6*	96.7	1.9
CC(C)(C)C(=O)Cn1c(=N)n(Cc2ccccc2)c2ccccc21	1.0	113.0	38.4*	100.0*	91.1	2.3
CC(C)c1nc(SCC(=O)Nc2ccc3c(c2)OCCO3)c2c(=O)n(C)c(=O)n(C)c2n1	-2.0	75.0	31.4*	8.7	106.3	-16.3
Fc1cc(Br)ccc1Nc1nc2ccccc2n2nnnc12	-3.0	32.5	24.9*	19.2	72.9	3.9
CC1CCc2c(sc3ncn4c(SCC(=O)NCc5ccco5)nnc4c23)C1 (configuration not stated)	-1.0	88.1	10.1*	10.8	101.9	0.0
Cc1cc(C=O)c2c(c1)C=CC1(Oc3ccccc3C(=O)N1C)O2 (configuration not stated)	.	80.0	21.6*	.	95.0	.
COc1ccccc1-c1nc(-c2ccc(Br)o2)no1	-9.0	110.4	65.4	.	92.0	.
Cc1ccc2oc(=O)n(CCCOc3ccccc3)c2c1	2.0	121.3	.	46.6	97.3	2.5
O=C(c1cc(-c2cccs2)nc2ccccc12)N1CCN(S(=O)(=O)c2ccccc2)CC1	-7.0	78.4	94.4	.	102.7	.
COc1ccccc1OCC(O)Cn1c(=N)n(Cc2ccccc2)c2ccccc21 (configuration not stated)	2.0	36.5	51.2	36.3	59.7	.
CCOC(=O)C(CSCC(=O)c1ccc(Cl)cc1)NC(=O)OC(C)(C)C (configuration not stated)	6.0	88.8	95.5	.	85.5	.
Fc1ccc(-n2c(Cc3ccccc3)nnc2SCc2nc(-c3cccs3)no2)cc1	-20.0	103.2	59.1	69.6*	101.9	4.6
Cc1cc(/C=N/n2cnnc2)c(C)n1-c1ccc(OCc2ccc(Cl)cc2)cc1	-8.0	63.7	5.8*	.	82.0	.
CCCc1cc(C(=O)Nc2cc(OC)c(Cl)cc2OC)no1	3.0	74.8	79.2	1.9	99.1	-4.1
O=C(Cc1n[nH]c(=O)c2ccccc12)OCC(=O)c1ccc2c(c1)OCCO2	-3.0	44.4	23.6*	19.1	65.3	91.4*
